Results as given in ChEMBL document CHEMBL1926550, “Synthesis and antibacterial activity of naphthyridone derivatives containing mono/difluoro-methyloxime pyrrolidine scaffolds” (2012).
Converted amounts (≈) assume the structure as drawn.

test system: Escherichia coli; assay: Antibacterial activity against Escherichia coli 09-1 after 18 hrs by two fold serial dilution method; format: functional; details: 09-1, 18 h
In short: (§1)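 Agar two-fold serial dilution in melted Mueller-Hinton agar, final concentrations 128 down to 0.008 μg/mL. Plates inoculated with 10⁴ cfu and incubated at 35 °C for 18 h. MIC taken as the lowest concentration giving no visible growth on the plate.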

Structure (SMILES)	MIC [µg/mL]
NCC1CN(c2nc3c(cc2F)c(=O)c(C(=O)O)cn3-c2ccc(F)cc2F)C/C1=N\OCF (racemic)	128 (≈ 267 µM)

test system: Staphylococcus aureus; assay: Antibacterial activity against methicillin-resistant Staphylococcus aureus 10-1 after 18 hrs by two fold serial dilution method; format: functional; details: 10-1, 18 h
In short: (§2)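 Agar two-fold serial dilution in melted Mueller-Hinton agar, 128 to 0.008 μg/mL. Plates inoculated with 10⁴ cfu, incubated 35 °C for 18 h. MIC taken as lowest concentration giving no visible growth on the plate.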

Structure (SMILES)	MIC [µg/mL]
NCC1CN(c2nc3c(cc2F)c(=O)c(C(=O)O)cn3-c2ccc(F)cc2F)C/C1=N\OCF (racemic)	64 (≈ 134 µM)

test system: Klebsiella pneumoniae; assay: Antibacterial activity against Klebsiella pneumoniae 10-3 after 18 hrs by two fold serial dilution method; format: functional; details: 10-3, 18 h; in short: as §1

Structure (SMILES)	MIC [µg/mL]
NCC1CN(c2nc3c(cc2F)c(=O)c(C(=O)O)cn3-c2ccc(F)cc2F)C/C1=N\OCF (racemic)	4 (≈ 8.34 µM)

test system: Staphylococcus aureus; assay: Antibacterial activity against methicillin-resistant Staphylococcus aureus 10-3 after 18 hrs by two fold serial dilution method; format: functional; details: 10-3, 18 h; in short: as §2

Structure (SMILES)	MIC [µg/mL]
NCC1CN(c2nc3c(cc2F)c(=O)c(C(=O)O)cn3-c2ccc(F)cc2F)C/C1=N\OCF (racemic)	64 (≈ 134 µM)

test system: Staphylococcus epidermidis; assay: Antibacterial activity against methicillin-sensitive Staphylococcus epidermidis 10-1 after 18 hrs by two fold serial dilution method; format: functional; details: 10-1, 18 h; in short: as §1

Structure (SMILES)	MIC [µg/mL]
NCC1CN(c2nc3c(cc2F)c(=O)c(C(=O)O)cn3-c2ccc(F)cc2F)C/C1=N\OCF (racemic)	32 (≈ 66.8 µM)

test system: Staphylococcus aureus; assay: Antibacterial activity against methicillin-sensitive Staphylococcus aureus 10-3 after 18 hrs by two fold serial dilution method; format: functional; details: 10-3, 18 h; in short: as §1

Structure (SMILES)	MIC [µg/mL]
NCC1CN(c2nc3c(cc2F)c(=O)c(C(=O)O)cn3-c2ccc(F)cc2F)C/C1=N\OCF (racemic)	0.125 (≈ 0.261 µM)

test system: Escherichia coli; assay: Antibacterial activity against Escherichia coli ATCC 25922 after 18 hrs by two fold serial dilution method; format: functional; details: ATCC 25922, 18 h; in short: as §1

Structure (SMILES)	MIC [µg/mL]
NCC1CN(c2nc3c(cc2F)c(=O)c(C(=O)O)cn3-c2ccc(F)cc2F)C/C1=N\OCF (racemic)	0.125 (≈ 0.261 µM)

test system: Pseudomonas aeruginosa; assay: Antibacterial activity against Pseudomonas aeruginosa ATCC 27853 after 18 hrs by two fold serial dilution method; format: functional; details: ATCC 27853, 18 h; in short: as §1

Structure (SMILES)	MIC [µg/mL]
NCC1CN(c2nc3c(cc2F)c(=O)c(C(=O)O)cn3-c2ccc(F)cc2F)C/C1=N\OCF (racemic)	16 (≈ 33.4 µM)

test system: Klebsiella pneumoniae; assay: Antibacterial activity against Klebsiella pneumoniae 10-1 after 18 hrs by two fold serial dilution method; format: functional; details: 10-1, 18 h; in short: as §1

Structure (SMILES)	MIC [µg/mL]
NCC1CN(c2nc3c(cc2F)c(=O)c(C(=O)O)cn3-c2ccc(F)cc2F)C/C1=N\OCF (racemic)	0.5 (≈ 1.04 µM)

test system: Escherichia coli; assay: Antibacterial activity against Escherichia coli 09-3 after 18 hrs by two fold serial dilution method; format: functional; details: 09-3, 18 h; in short: as §1

Structure (SMILES)	MIC [µg/mL]
NCC1CN(c2nc3c(cc2F)c(=O)c(C(=O)O)cn3-c2ccc(F)cc2F)C/C1=N\OCF (racemic)	> 128

test system: Klebsiella pneumoniae; assay: Antibacterial activity against Klebsiella pneumoniae 09-2 after 18 hrs by two fold serial dilution method; format: functional; details: 09-2, 18 h; in short: as §1

Structure (SMILES)	MIC [µg/mL]
NCC1CN(c2nc3c(cc2F)c(=O)c(C(=O)O)cn3-c2ccc(F)cc2F)C/C1=N\OCF (racemic)	> 128

test system: Enterococcus faecalis; assay: Antibacterial activity against Enterococcus faecalis 09-2 after 18 hrs by two fold serial dilution method; format: functional; details: 09-2, 18 h; in short: as §1

Structure (SMILES)	MIC [µg/mL]
NCC1CN(c2nc3c(cc2F)c(=O)c(C(=O)O)cn3-c2ccc(F)cc2F)C/C1=N\OCF (racemic)	32 (≈ 66.8 µM)

test system: Staphylococcus aureus; assay: Antibacterial activity against methicillin-sensitive Staphylococcus aureus 10-4 after 18 hrs by two fold serial dilution method; format: functional; details: 10-4, 18 h; in short: as §1

Structure (SMILES)	MIC [µg/mL]
NCC1CN(c2nc3c(cc2F)c(=O)c(C(=O)O)cn3-c2ccc(F)cc2F)C/C1=N\OCF (racemic)	0.125 (≈ 0.261 µM)

test system: Enterococcus faecium; assay: Antibacterial activity against Enterococcus faecium 09-3 after 18 hrs by two fold serial dilution method; format: functional; details: 09-3, 18 h; in short: as §1

Structure (SMILES)	MIC [µg/mL]
NCC1CN(c2nc3c(cc2F)c(=O)c(C(=O)O)cn3-c2ccc(F)cc2F)C/C1=N\OCF (racemic)	32 (≈ 66.8 µM)

test system: Escherichia coli; assay: Antibacterial activity against Escherichia coli 10-3 after 18 hrs by two fold serial dilution method; format: functional; details: 10-3, 18 h; in short: as §1

Structure (SMILES)	MIC [µg/mL]
NCC1CN(c2nc3c(cc2F)c(=O)c(C(=O)O)cn3-c2ccc(F)cc2F)C/C1=N\OCF (racemic)	32 (≈ 66.8 µM)

test system: Escherichia coli; assay: Antibacterial activity against Escherichia coli 09-2 after 18 hrs by two fold serial dilution method; format: functional; details: 09-2, 18 h; in short: as §1

Structure (SMILES)	MIC [µg/mL]
NCC1CN(c2nc3c(cc2F)c(=O)c(C(=O)O)cn3-c2ccc(F)cc2F)C/C1=N\OCF (racemic)	> 128

test system: Staphylococcus epidermidis; assay: Antibacterial activity against methicillin-resistant Staphylococcus epidermidis 10-2 after 18 hrs by two fold serial dilution method; format: functional; details: 10-2, 18 h; in short: as §2

Structure (SMILES)	MIC [µg/mL]
NCC1CN(c2nc3c(cc2F)c(=O)c(C(=O)O)cn3-c2ccc(F)cc2F)C/C1=N\OCF (racemic)	8 (≈ 16.7 µM)

test system: Enterococcus faecalis; assay: Antibacterial activity against Enterococcus faecalis 09-1 after 18 hrs by two fold serial dilution method; format: functional; details: 09-1, 18 h; in short: as §1

Structure (SMILES)	MIC [µg/mL]
NCC1CN(c2nc3c(cc2F)c(=O)c(C(=O)O)cn3-c2ccc(F)cc2F)C/C1=N\OCF (racemic)	32 (≈ 66.8 µM)

test system: Escherichia coli; assay: Antibacterial activity against Escherichia coli 10-2 after 18 hrs by two fold serial dilution method; format: functional; details: 10-2, 18 h; in short: as §1

Structure (SMILES)	MIC [µg/mL]
NCC1CN(c2nc3c(cc2F)c(=O)c(C(=O)O)cn3-c2ccc(F)cc2F)C/C1=N\OCF (racemic)	4 (≈ 8.34 µM)
